# High-throughput results as filed in PubChem BioAssay.
# An excerpt weighted towards active compounds, which were near 3.5% of everything screened.
# ERAP1 inh: blocks human ERAP1 aminopeptidase activity. recombinant ERAP1, Leu-AMC fluorescence, 60 min. inhibition, % at 10.7 µM. 0.15% of 340,000 active. AID 652197;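 active = mean replicate inhibition of at least 30%, or all replicates individually reaching that 30% level; inactive = mean below 30% and not every replicate reaching it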;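 also: 0% = neutral control wells and 100% = L-leucinethiol positive control wells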
# Target sequence (Q9NZ08 whole entry, looked up): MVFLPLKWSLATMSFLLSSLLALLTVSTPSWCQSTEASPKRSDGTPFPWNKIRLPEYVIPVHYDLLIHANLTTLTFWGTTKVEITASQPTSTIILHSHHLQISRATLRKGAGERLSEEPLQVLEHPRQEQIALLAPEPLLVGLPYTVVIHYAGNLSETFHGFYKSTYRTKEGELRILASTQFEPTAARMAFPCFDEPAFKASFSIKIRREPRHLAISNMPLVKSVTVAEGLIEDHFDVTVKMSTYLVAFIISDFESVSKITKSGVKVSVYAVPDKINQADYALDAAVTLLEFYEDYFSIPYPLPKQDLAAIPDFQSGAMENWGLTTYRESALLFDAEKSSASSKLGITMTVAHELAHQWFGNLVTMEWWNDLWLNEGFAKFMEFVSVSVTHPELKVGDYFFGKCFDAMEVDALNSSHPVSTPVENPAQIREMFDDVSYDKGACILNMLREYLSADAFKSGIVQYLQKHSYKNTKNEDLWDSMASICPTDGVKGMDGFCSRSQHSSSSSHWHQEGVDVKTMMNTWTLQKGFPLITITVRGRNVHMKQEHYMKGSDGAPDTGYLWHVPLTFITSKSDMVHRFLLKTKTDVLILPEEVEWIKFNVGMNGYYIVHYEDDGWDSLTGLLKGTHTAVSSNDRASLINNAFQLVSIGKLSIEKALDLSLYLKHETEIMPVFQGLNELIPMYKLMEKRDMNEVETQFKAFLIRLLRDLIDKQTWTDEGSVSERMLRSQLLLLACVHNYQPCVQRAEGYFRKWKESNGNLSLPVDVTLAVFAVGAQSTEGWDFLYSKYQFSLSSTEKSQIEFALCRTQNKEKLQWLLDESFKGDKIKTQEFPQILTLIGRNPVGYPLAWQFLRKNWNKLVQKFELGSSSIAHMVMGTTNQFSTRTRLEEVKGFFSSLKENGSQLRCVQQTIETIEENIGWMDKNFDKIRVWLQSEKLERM
# MITF TRPM1 HTS: activators of MITF-driven TRPM1 promoter activity in SK-MEL-5 cells. SK-MEL-5 TRPM1-promoter luciferase, 24 h; % of positive control, neutral wells = 0. activation, % at 12.5 µM. 0.75% of 300,000 active;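 active = mean activation of at least 80% with every replicate also reaching 80%; inconclusive = mean reaches 80% but some replicate falls short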;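 also: 0% = neutral control wells and 100% = parthenolide positive control wells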
# Env fusion inh: HIV envelope-mediated fusion inhibition. HeLa-JRFL Env/CEM21 cell fusion, luciferase. inhibition, % at 12.3 µM. 1.1% of 360,000 active. AID 651610;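 active = mean replicate inhibition score of at least 50 and every replicate individually at or above 50; inconclusive = only one of the two criteria met; inactive = mean below 50 and not all replicates reaching 50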;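 also: 0% = plate neutral controls and 100% = maraviroc near 300 nM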
# esBAF inh: SWI/SNF esBAF complex inhibition | mouse ES cells, Bmi1-luciferase knock-in reporter, 24 h; 100% = twice the neutral-well signal | reporter increase, % at 12.5 µM | 2% of 350,000 active; in the data active = activation above about 40%; inconclusive = no clear call, values can overlap the other calls;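 also: 0% = median of the plate's neutral control wells and 100% = double that signal; a rise in the Bmi1 reporter signal indicates esBAF inhibition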
# Cneo AK release: Cryptococcus neoformans lysis via adenylate kinase release; lysis activity, % at 15 µM; 0.2% of 360,000 active; C. neoformans lysis, adenylate kinase release luminescence, 4 h; normalised: neutral wells 0, clomiphene wells 100; AID 651654;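 active = mean lysis activity across replicates of at least 80%, whatever share of replicates individually reach that level; inactive = mean lysis activity below 80%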
#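 Material: C. neoformans cells | Amount: Yeast cell density of 5 × 10^6 cells/mL | Medium: Fresh YPD growth medium | Dosing: Single dose | Times: Static 4 h at 37 °C with compound, 1 h detection | Detection: AK luminescence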
# Wnt act: activates Wnt/beta-catenin signaling in a reporter cell assay; activator, plate reader; 1.2% of 300,000 active; activation, % at 9.35 µM; in the data active = activation above about 30%, passing the limit was not always enough; inconclusive = no clear call, values can overlap the other calls;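 also: 0% = neutral control wells and 100% = positive control wells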
# The depositor's hits bear a star; ? = inconclusive; · = no result shown; [ ] = dose if it differs, or a comment.
SMILES,ERAP1 inh,MITF TRPM1 HTS,Env fusion inh,esBAF inh,Cneo AK release,Wnt act
Fc1ccc2nc(Nc3nc4cc5c(cc4s3)OCO5)sc2c1,·,54,-71,·,·,·
COc1ccc2c3c(n(C)c2c1)[C@@H](CO)N(C(=O)Nc1ccccc1F)CC31CN(C(C)=O)C1,1,·,·,·,·,·
CO[C@H]1CN(C)C(=O)c2ccc(NS(=O)(=O)CC(F)(F)F)cc2OC[C@H](C)N(Cc2cccnc2)C[C@@H]1C,2,·,3[16.7 µM],0,0,·
C[n+]1c(-c2ccccc2)cc2c(=Cc3ccccc3)c3ccccc3n21,4,-98,46,·,·,-6
Cc1ccccc1C(=O)Nc1c(C(=O)N2CCCC2)cnn1-c1ccccc1,-3,3,·,2,-1,0
Cc1csc(N(C)C(=O)CSc2nnc(COc3cccc4ccccc34)o2)n1,·,-13,105*,-1,17,1
CCNc1oc(COc2ccccc2F)nc1C#N,·,13,·,52*,-2,·
Cc1nc(NC(=O)Nc2ccc(Cl)cc2)sc1C,3,78,-52,58*,-7,15
O=C1c2ccccc2NC(c2ccc(-c3cccc([N+](=O)[O-])c3)o2)N1O (stereo unspecified),5,2,58*,·,·,1
CCCN1[C@@H]2Cn3c(ccc(-c4ccncc4)c3=O)[C@H]1[C@@H](C(=O)NCC1CC1)[C@@H]2CO,-2,·,·,-1,-1,·
CO[C@@H]1CN(C)C(=O)c2cc(NS(=O)(=O)c3ccc(F)cc3)ccc2OC[C@@H](C)NC[C@@H]1C,-1,·,-1[16.7 µM],2,-1,·
C/C=C/c1ccc([C@H]2[C@@H](CO)N(C(=O)Cc3cccnc3)[C@@H]2CNC(C)=O)cc1,·,·,·,0,1,·
COc1ccc(NC(=O)N(C)C[C@@H]2Oc3c(NC(=O)Nc4ccccc4)cccc3C(=O)N([C@@H](C)CO)C[C@@H]2C)cc1,-4,·,18[16.7 µM],0,-5,·
CC(C)CC#Cc1ccc([C@@H]2[C@H](CO)N3CCCCN(C(=O)c4ccc5c(c4)OCO5)C[C@@H]23)cc1,0,·,·,·,1,·
C=CS(=O)(=O)N(Cc1ccccc1)[C@H](CO)CC(C)C,1,-6,-2,-5,-1,-1
COc1ccc(/C=C/C(=O)Nc2ccccc2)cc1OC,2,90*,-24,·,·,10
CCCCNc1c(-c2ccc(SC3CCCCC3)cc2)nc2ccccn12,-5,35,-49,25,-8,37*
COc1ccc(/C=C/C(=O)NC(=S)Nc2ccccc2)cc1OC,0,3,3,3,0,1
N#C/C(=C\c1ccc(O)c(Br)c1)C(=O)NCc1ccccc1,-1,4,7,0,·,0
C[C@@H]1CN([C@H](C)CO)C(=O)c2cccc(NC(=O)Nc3ccccc3)c2O[C@@H]1CN(C)Cc1ccc(Cl)c(Cl)c1,4,·,-90[16.7 µM],0,101*,·
O=C(C[C@@H]1CC[C@H]2[C@@H](COC[C@H](O)CN2CC2CCCC2)O1)NCc1ccc(Cl)cc1,5,·,34[16.7 µM],·,·,·
O=[N+]([O-])c1ccc(C=NNc2ccccc2)cc1,8,70,-7,44*,-1,14
CCOc1ccc2nc(NC(=O)Nc3ccccc3)sc2c1,·,63,-339,·,·,·
CC(C)C(=O)Nc1ccc2c(c1)C(=O)N(C)[C@@H]1CC[C@H](CC(=O)N[C@H](C)c3ccccc3)O[C@@H]1CO2,·,·,-12[16.7 µM],-7,2,·
COCC#Cc1ccc2c(c1)O[C@@H](CN(C)Cc1ccccc1)[C@@H](C)CN([C@@H](C)CO)S2(=O)=O,-1,·,-19[16.7 µM],-2,-1,·
SMILES,ERAP1 inh,MITF TRPM1 HTS,Env fusion inh,esBAF inh,Cneo AK release,Wnt act
Cc1ccc(S(=O)(=O)N2CCN(C(=O)CNC(=O)c3ccc(Br)o3)CC2)cc1,0,3,64*,·,·,-4
O=C(Nc1ccc(C(F)(F)F)cc1)N[C@H]1CC[C@H](CC(=O)N2CCCCC2)O[C@H]1CO,6,·,-1[16.7 µM],-2,2,·
COc1cccc(/C=C(\C#N)c2nc3ccc(C)cc3[nH]2)c1OCC(=O)O,3,0,-3,51*,-2,0
CCC/C(=C1/c2ccccc2C(=O)N1c1ccccc1)c1ccc2[nH]ccc2c1,-2,-25,42,-14,-3,-7
CC(=O)c1cccc(NC(=O)NC2CCCCC2)c1,-3,27,·,22,-1,1
C[C@H]1CN([C@@H](C)CO)C(=O)c2cc(C3=CCCC3)cnc2O[C@H]1CN(C)C(=O)Nc1cccc(F)c1,0,·,-1[16.7 µM],16,3,·
COc1cccc(NC(=O)C[C@H]2CC[C@H]3[C@H](COc4ccc(NC(C)=O)cc4C(=O)N3C)O2)c1,-2,·,7[16.7 µM],4,-1,·
c1ccc2oc(-c3ccn[nH]3)cc2c1,-3,·,-45,·,-8,40*
CO[C@@H]1CN(C)C(=O)c2ccc(NC(C)=O)cc2OC[C@H](C)N(Cc2nccs2)C[C@@H]1C,0,·,20[16.7 µM],5,3,·
CCN(CC)c1ccc(/C=N/NC(=O)OC(C)(C)C)cc1,4,76,-11,70*,3,59*
CCc1ccc(NC(=O)c2cc(C)no2)cc1,-4,76,-10,55*,-2,18
COc1cc2sc3ccc(C#Cc4ccccn4)cc3c(=O)c2cc1OC,2,25,56*,11,0,14
COC(=O)Cn1c2ccccc2c2nc3ccccc3nc21,0,30,-11,50*,-4,2
Cc1ccc(/C(N)=N/OC(=O)/C=C/c2ccccc2)cc1,·,20,·,50*,-3,-1
c1ccc2nc(-c3ccc(-n4ccnc4)cc3)ccc2c1,-1,43,-65,14,-5,49*
Cc1ccc(S(=O)(=O)N[C@@H]2CC[C@H](CCNC(=O)Nc3ccc(Cl)cc3)O[C@@H]2CO)cc1,0,·,-9[16.7 µM],15,2,·
CCCCC1CCC(C(=O)OC(C)C(=O)Nc2ccc(NC(C)=O)cc2)CC1 (stereo unspecified),75*,11,0,·,2,1
CSc1ccccc1CNc1nc(NCC2CC2)nc2ccsc12,1,·,56*,-29,-1,-1
COc1ccccc1CN1C(=O)c2ccccc2[C@](Cc2ccccc2I)(C(=O)NCc2ccccc2)[C@@H]1c1ccc(CO)cc1,·,·,60*[16.7 µM],·,·,·
CSc1nc(Cl)cc(Nc2ccc(O)cc2)n1,4,20,-37,·,·,38*
Cc1nc(C(=O)Nc2ccccc2)sc1C(=O)Nc1ccccc1,0,86*,-2,54*,-3,1
